# KDM4C inh: inhibitors of GASC-1 (KDM4C) histone demethylase, primary screen, biochemical, single concentration HTS; GST-KDM4C 2-372, H3K9me3 peptide, LANCE TR-FRET; AID 720574, 2013; Lysine-specific demethylase 4C (Homo sapiens), Q9H3R0; hit rate 0.15% among 96,000; inhibition, % at 12.5 µM;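 active = mean replicate inhibition above about 25%, with at least 55% of replicates also reaching it, limit read from the data, passing the limit was not always enough; inconclusive = only one of those two conditions met; inactive = neither condition met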
# Target sequence (Q9H3R0 2-372 limits assumed): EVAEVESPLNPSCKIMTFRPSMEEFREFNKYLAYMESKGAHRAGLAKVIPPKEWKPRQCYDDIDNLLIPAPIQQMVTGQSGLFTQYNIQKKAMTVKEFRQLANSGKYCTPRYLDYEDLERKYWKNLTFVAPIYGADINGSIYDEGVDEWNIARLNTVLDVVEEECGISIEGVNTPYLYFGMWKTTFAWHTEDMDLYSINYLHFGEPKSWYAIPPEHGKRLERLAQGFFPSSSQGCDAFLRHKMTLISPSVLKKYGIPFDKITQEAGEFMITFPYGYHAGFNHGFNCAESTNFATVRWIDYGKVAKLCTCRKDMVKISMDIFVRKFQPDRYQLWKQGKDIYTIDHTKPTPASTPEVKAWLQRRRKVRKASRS
#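 Test system: N-terminal GST-fused human GASC-1 (KDM4C) fragment, residues 2-372; quantity: GASC-1 enzyme at 10 nM final in reaction; dosing: single dose; schedule: 30 min demethylation and 1 h detection at room temperature; signal: LANCE TR-FRET, excitation 340 nm, emissions 618 and 671 nm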
# IDH1 R132H inh: inhibitors of IDH1 R132H reductase, primary screen, biochemical, plate reader, single point | inhibition, % at 10 µM | hit rate 0.18% among 70,000 | diaphorase/resazurin fluorescence, 60 min; in the data active = inhibition above about 34%; inconclusive = no clear call, values can overlap the other calls; inactive = below about 11%;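 also: 0% = DMSO and 100% = no enzyme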
# T cruzi growth-1: T. cruzi intracellular proliferation inhibitors, primary screen, cell-based, beta-gal Tulahuen parasites, NIH3T3 host, luminescence. T. cruzi beta-gal in NIH3T3, GalScreen luminescence, 90 h. hit rate 5.9% among 77,000. AID 624255, 2012. inhibition, % at 8.34 µM;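 active = mean inhibition above about 93%, with at least 55% of replicates each passing it, limit read from the data, passing the limit was not always enough; inconclusive = only one of those two conditions holds; inactive = neither condition holds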
# Pf Dd2 growth: P. falciparum Dd2 growth inhibitors, primary screen, SYBR Green fluorescence, single dose replicates; 72 h; hits give low values; hit rate 2.3% among 94,000; activity change, % at 10 µM; in the data active = activity change below about -80%; inconclusive = no clear call, values can overlap the other calls
# T cruzi growth-2: T. cruzi intracellular proliferation inhibitors, confirmation, cell-based, NIH3T3 host, beta-gal parasite, luminescence, cherry-pick | shares compounds with T cruzi growth-1 | T. cruzi beta-gal in NIH3T3, GalScreen luminescence, 90 h | inhibition, % at 8.35 µM | hit rate 72% among 5,600 | AID 651739, 2012;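 active = mean replicate inhibition above about 95% and at least 55% of replicates individually reaching it, limit read from the data; inconclusive = only one of the two criteria is met; inactive = neither criterion is met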
# T cruzi growth-3: inhibitors of intracellular T. cruzi replication, confirmation, NIH3T3 host cells, beta-gal parasites, cherry-pick, set 2. T. cruzi beta-gal in NIH3T3, GalScreen luminescence, 90 h. hit rate 21% among 5,600. AID 651740, 2012. inhibition, % at 2.09 µM. shares compounds with T cruzi growth-1;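 active = mean inhibition above about 95%, with at least 55% of replicates also reaching it, limit read from the data; inconclusive = meets just one of the two conditions; inactive = meets neither condition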;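 also: plate controls were neutral control median for no effect and positive control median for full effect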
# 3T3 cytotox: cytotoxicity in mouse NIH/3T3 fibroblasts, confirmation, cytotoxicity control for T. cruzi proliferation inhibitor project, cell-based, cherry-pick, single point | shares compounds with T cruzi growth-1 | NIH/3T3 viability, CellTiter-Glo ATP luminescence, 90 h | cytotoxicity (signal decrease), % at 8.35 µM | hit rate 14% among 5,600 | AID 651742, 2012;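 active = mean signal decrease across replicates above about 35% based on untreated-well scatter, with enough replicates individually passing, limit read from the data; inconclusive = no rule stated though some were filed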;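 also: 0% = median of neutral control wells and 100% = median of positive control wells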
# NIH3T3 tox 2: NIH/3T3 fibroblast cytotoxicity, confirmation, cytotoxicity control, cell-based, cherry-pick, single point, set 2. shares compounds with T cruzi growth-1. NIH/3T3 viability, CellTiter-Glo ATP luminescence, 90 h. inhibition, % at 24.9 µM. hit rate 56% among 5,600;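 active = mean loss of cell viability signal at or above a set limit, and enough replicates individually reaching it; inconclusive = meets only the mean limit or only the replicate share; inactive = meets neither condition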;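 also: 0% = median of neutral control wells and 100% = median of positive control wells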
# The depositor's hits bear a star; ? = inconclusive; nt = not tested or not shown. This is a sample that favours compounds with a hit; in the whole collection about 5.8% have one here.
SMILES,KDM4C inh,IDH1 R132H inh,T cruzi growth-1,Pf Dd2 growth,T cruzi growth-2,T cruzi growth-3,3T3 cytotox,NIH3T3 tox 2
C[C@@H]1CCCCO[C@@H](CN(C)S(=O)(=O)c2ccccc2)[C@@H](C)CN([C@@H](C)CO)C(=O)c2cc(NS(=O)(=O)c3ccc(Cl)cc3)ccc2O1,1.1,nt,117.5*,-34.2,101.0*,74.4,4.5,17.8
C[C@H](CO)N1C[C@H](C)[C@H](CN(C)Cc2cccc(C(=O)O)c2)OCc2ccccc2-c2c(n(C)c3ccccc23)C1=O,0.2,-10.0,-16.3,49.0,nt,nt,nt,nt
C[C@H]1CCCCO[C@@H](CN(C)C(=O)NC2CCCCC2)[C@@H](C)CN([C@@H](C)CO)C(=O)c2cc(NC(=O)Nc3ccc(F)cc3)ccc2O1,-1.6,nt,108.9*,-45.6,115.0*,54.8,13.3,5.4
COc1cccc(CN2CCCCN3[C@H](C2)[C@@H](c2ccc(C#Cc4cccnc4)cc2)[C@@H]3CO)c1,-0.5,nt,116.8*,-71.2,94.3,102.2*,25.9,103.8*
O=C(COc1ccccc1)Nc1ccc2nn(-c3ccc(Cl)cc3)nc2c1,nt,-1.1,nt,nt,nt,nt,nt,nt
Cc1sc(NC(=O)c2cc(-c3cccnc3)nc3ccccc23)c(C(=O)NC2CCCCC2)c1C,nt,0.1,nt,nt,nt,nt,nt,nt
COC(=O)c1sc(NC(=O)COc2ccc(C(C)C)cc2)c(C#N)c1C,nt,0.1,nt,nt,nt,nt,nt,nt
C[C@@H]1CN([C@H](C)CO)C(=O)Cc2cc(NS(=O)(=O)c3ccc(F)cc3)ccc2O[C@H]1CN(C)Cc1ccccc1,1.0,-0.3,97.3*,7.0,110.2*,14.0,0.2,22.5
CCCC#Cc1ccc2c(c1)O[C@@H](CN(C)C(=O)c1ccccc1F)[C@H](C)CN([C@@H](C)CO)S2(=O)=O,-1.5,-4.6,111.8*,-81.2*,103.5*,77.3,31.5,84.9*
C[C@@H]1CCCCO[C@H](CN(C)S(=O)(=O)c2ccccc2)[C@H](C)CN([C@H](C)CO)C(=O)c2cc(NC(=O)Nc3cccc4ccccc34)ccc2O1,-2.5,2.4,107.8*,-70.6,105.8*,109.9*,11.6,?
C[C@@H]1CN([C@@H](C)CO)S(=O)(=O)c2ccc(-c3ccccc3)cc2O[C@@H]1CN(C)C(=O)C1CCCCC1,-1.2,nt,97.1*,-6.0,102.8*,82.1,25.6,80.1*
C[C@H]1CN([C@@H](C)CO)C(=O)c2cc(C3=CCCCC3)cnc2O[C@H]1CN(C)Cc1cccc(F)c1,-1.5,-0.4,110.3*,-4.1,105.4*,5.9,21.9,34.7*
CCC(=O)N1CCCCN2[C@H](CO)[C@H](c3ccc(C#Cc4ccccc4F)cc3)[C@@H]2C1,-2.6,nt,120.5*,-13.0,98.8*,88.1,69.4*,57.7*
CN(CC(=O)Nc1ccccc1C(N)=O)S(=O)(=O)c1ccc(Br)cc1,nt,0.1,nt,nt,nt,nt,nt,nt
C[C@H]1CN([C@@H](C)CO)C(=O)c2cc(Br)cnc2O[C@@H]1CN(C)C(=O)Nc1ccc(C(F)(F)F)cc1,-0.3,nt,101.6*,-9.3,108.2*,58.6,-9.7,53.6*
C[C@@H]1CCCCO[C@@H](CN(C)Cc2ccc3c(c2)OCO3)[C@@H](C)CN([C@H](C)CO)C(=O)c2cc(NC(=O)Nc3ccccc3)ccc2O1,-0.5,nt,?,17.8,111.6*,78.5,19.8,17.7
CCS(=O)(=O)N1CCCCN2[C@@H](CO)[C@H](c3ccc(C#Cc4ccccc4OC)cc3)[C@@H]2C1,-2.2,nt,114.2*,-14.6,110.4*,94.8,24.8,82.6*
CCC(=O)N1CCCCN2[C@H](C1)[C@@H](c1ccc(-c3cccnc3)cc1)[C@@H]2CO,0.4,nt,-26.0,-24.7,nt,nt,nt,nt
COc1ccc(NC(=O)C(=O)NCC(=O)Nc2ccc(OC)c(Cl)c2)cc1,nt,0.5,nt,nt,nt,nt,nt,nt
COc1ccc(S(=O)(=O)N2C[C@H](O)COC[C@@H]3O[C@@H](CC(=O)NCc4ccc(Cl)c(Cl)c4)CC[C@H]32)cc1,-0.6,nt,109.1*,-12.4,100.9*,-36.1,-1.7,61.6*
C[C@@H]1CN([C@H](C)CO)C(=O)c2cc(NC(=O)C3CCCCC3)ccc2O[C@@H](C)CCCCO[C@@H]1CN(C)C(=O)C1CCCCC1,-2.0,nt,31.5,-64.6,nt,nt,nt,nt
Cc1[nH]c2ccc(CN3C(=O)c4ccccc4C3=O)cc2c1C,nt,0.1,nt,nt,nt,nt,nt,nt
CC(C)CC#Cc1ccc2c(c1)O[C@@H](CN(C)C(=O)Nc1ccccc1F)[C@@H](C)CN([C@H](C)CO)S2(=O)=O,-1.6,-0.7,107.7*,-77.6,106.2*,?,-12.6,98.8*
O=C(CCCCC(=O)N/N=C/c1ccco1)NO,nt,-0.3,nt,nt,nt,nt,nt,nt
C[C@@H]1CN([C@H](C)CO)S(=O)(=O)c2ccc(C#Cc3ccccc3F)cc2O[C@@H]1CN(C)C(=O)Cc1ccccc1,nt,-0.1,120.9*,-48.5,96.5*,99.0*,27.1,101.6*
SMILES,KDM4C inh,IDH1 R132H inh,T cruzi growth-1,Pf Dd2 growth,T cruzi growth-2,T cruzi growth-3,3T3 cytotox,NIH3T3 tox 2
COc1ccc(S(=O)(=O)Nc2ccc3c(c2)C(=O)N([C@@H](C)CO)C[C@@H](C)[C@H](CN(C)S(=O)(=O)c2ccc(OC)cc2)OCCCC[C@@H](C)O3)cc1,-1.2,nt,?,-46.7,107.9*,68.6,5.9,23.1
C[C@@H]1CN([C@@H](C)CO)C(=O)Cc2cc(NC(=O)c3ccncc3)ccc2O[C@@H]1CN(C)Cc1ccc(-c2ccccc2)cc1,-0.7,-0.1,47.9,-26.0,nt,nt,nt,nt
CCC(=O)N1CC[C@@H]2[C@@H](CO)Nc3ccc(-c4ccc(C(=O)N(C)C)cc4)cc3[C@@H]21,0.0,nt,103.0*,-12.4,104.0*,46.5,-40.4,-16.2
Cc1cccc(-c2ccc([C@@H]3[C@H]4CN(C(=O)NC(C)C)CCCCN4[C@H]3CO)cc2)c1,-0.7,nt,91.3,17.4,nt,nt,nt,nt
CO[C@H]1CN(C)C(=O)c2cc(NS(=O)(=O)c3cccc(F)c3)ccc2OC[C@@H](C)N(Cc2cc(F)ccc2F)C[C@@H]1C,-1.4,0.0,112.2*,4.0,110.1*,25.9,-6.9,13.0
COc1ccc(C)cc1S(=O)(=O)N1CCC(C(=O)Nc2cc(Cl)ccc2Cl)CC1,nt,-0.1,nt,nt,nt,nt,nt,nt

# Assay outcomes deposited in PubChem BioAssay by Broad Institute.
